≈ marks a conversion by molar mass, not a printed value. Calls of active or inactive are those of the source. No cut-off for these calls is given here.
Assays:
MCF7 [1] = test: Antimitotic activity in human MCF7mp53 cells assessed as cells arrested at mitotic stage at optimal concentration after 20 hrs; type: functional
Summary of the method: (§1)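 MCF-7mp53 cells in 96-well plates, treated in triplicate with compound at 1-50 μg/mL for 20 h at 37 °C. Plates spun 50g, 2 min, to keep mitotic cells attached. Cells fixed/permeabilized (3.7% formaldehyde, 0.1% Triton X-100 in TBS), blocked with 1% BSA. Mitotic cells stained with TG-3 antibody plus fluorescent secondary, nuclei with Hoechst 33342. High-content imaging gave percentage of cells in mitosis.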

MCF7 [2] = test: Antimitotic activity in human MCF7mp53 cells assessed as induction of mitotic arrest after 20 hrs; type: functional, cell-based; conditions: MCF7, 20 h; summary of the method: as §1
MCF7 [3] = test: Antimitotic activity in human MCF7mp53 cells assessed as induction of mitotic arrest at 50 ug/mL after 20 hrs; type: functional, cell-based; summary of the method: as §1

Structure (SMILES)	IC50 (MCF7 [2]) [µg/mL]	Activity (MCF7 [1]) [%]	Activity (MCF7 [3])
COc1c(C)cc(Cc2c3nc(N)nc-3ccn(C)c2=O)cc1C	–	–	inactive
COc1c(C)cc(/C=C2/C(=O)N(C)C=Cc3nc(N(C)C(=O)C(F)(F)F)n(C)c32)cc1C	–	–	inactive
CNc1nc2ccn(C)c(=O)c(C(O)c3cc(C)c(OC)c(C)c3)c-2n1 (stereo unspecified)	–	–	inactive

Now from value to compound, other results behind:

IC50 (MCF7 [2]) [µg/mL]	Structure (SMILES)	Activity (MCF7 [1]) [%]	Activity (MCF7 [3])
3 (≈ 8.51 µM)	COc1c(C)cc(Cc2c3nc(N(C)C)nc-3ccn(C)c2=O)cc1C	82	–
3.5 (≈ 10.3 µM)	CNc1nc2ccn(C)c(=O)c(Cc3cc(C)c(OC)c(C)c3)c-2n1	67	–
5 (≈ 10.7 µM)	CNc1nc2ccn(C)c(=O)c(Cc3cc(Br)c(OC)c(Br)c3)c-2n1 [CERATAMINE A]	54	–
> 50	CNc1nc2ccn(C)c(=O)c(Cc3ccc(OC)cc3)c-2n1 [DESBROMOCERATAMINE A]	23	–

— ChEMBL document CHEMBL1275365, “Synthetic analogues of the microtubule-stabilizing sponge alkaloid ceratamine A are more active than the natural product” (J Med Chem, 2010)
